The target of test [1] is T1, Prostaglandin G/H synthase 1 (Ovis aries, UniProt P05979).
T1 sequence (P05979 whole entry): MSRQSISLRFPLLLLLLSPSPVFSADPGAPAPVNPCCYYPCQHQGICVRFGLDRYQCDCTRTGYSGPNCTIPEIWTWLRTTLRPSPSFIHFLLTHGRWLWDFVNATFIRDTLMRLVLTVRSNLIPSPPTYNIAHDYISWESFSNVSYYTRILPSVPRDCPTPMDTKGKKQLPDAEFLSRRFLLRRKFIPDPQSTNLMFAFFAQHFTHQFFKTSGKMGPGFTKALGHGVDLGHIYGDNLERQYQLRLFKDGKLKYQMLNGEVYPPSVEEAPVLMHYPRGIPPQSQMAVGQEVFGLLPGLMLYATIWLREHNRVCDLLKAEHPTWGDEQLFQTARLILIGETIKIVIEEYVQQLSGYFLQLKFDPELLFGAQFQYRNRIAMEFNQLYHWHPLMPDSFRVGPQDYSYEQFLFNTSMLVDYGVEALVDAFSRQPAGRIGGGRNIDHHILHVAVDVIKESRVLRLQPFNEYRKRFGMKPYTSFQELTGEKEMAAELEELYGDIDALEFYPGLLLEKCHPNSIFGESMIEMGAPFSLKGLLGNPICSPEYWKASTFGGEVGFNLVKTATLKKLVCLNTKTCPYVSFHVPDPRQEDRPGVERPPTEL
Nature of the test: Inhibition of ovine COX-1 by EIA method.

The subject of another test is UO-31. Nature of the test: Antiproliferative against human UO31 cells incubated for 24 hrs by MTT assay. The class given is functional, cell-based. The note with it: UO-31, 24 h. The method in brief:
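UO-31 cells from ATCC, grown in DMEM with 10% FBS, 10 ug/mL insulin and 1% penicillin-streptomycin. Seeded at 1.2–1.8 × 10,000 cells/well with test compound for 24 h. MTT read-out: crystals dissolved in acidified isopropanol, absorbance at 570 nm.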

Test [2] addresses Epidermal growth factor receptor (Homo sapiens, UniProt P00533). Nature of the test: Inhibition of recombinant human GST-tagged EGFR catalytic domain (668 to 1210 residues) expressed in baculovirus expression system using TK-biotin peptide as substrate measured after 10 mins by HTRF assay.

Chain of Epidermal growth factor receptor (P00533 whole entry, the tested form may be a part): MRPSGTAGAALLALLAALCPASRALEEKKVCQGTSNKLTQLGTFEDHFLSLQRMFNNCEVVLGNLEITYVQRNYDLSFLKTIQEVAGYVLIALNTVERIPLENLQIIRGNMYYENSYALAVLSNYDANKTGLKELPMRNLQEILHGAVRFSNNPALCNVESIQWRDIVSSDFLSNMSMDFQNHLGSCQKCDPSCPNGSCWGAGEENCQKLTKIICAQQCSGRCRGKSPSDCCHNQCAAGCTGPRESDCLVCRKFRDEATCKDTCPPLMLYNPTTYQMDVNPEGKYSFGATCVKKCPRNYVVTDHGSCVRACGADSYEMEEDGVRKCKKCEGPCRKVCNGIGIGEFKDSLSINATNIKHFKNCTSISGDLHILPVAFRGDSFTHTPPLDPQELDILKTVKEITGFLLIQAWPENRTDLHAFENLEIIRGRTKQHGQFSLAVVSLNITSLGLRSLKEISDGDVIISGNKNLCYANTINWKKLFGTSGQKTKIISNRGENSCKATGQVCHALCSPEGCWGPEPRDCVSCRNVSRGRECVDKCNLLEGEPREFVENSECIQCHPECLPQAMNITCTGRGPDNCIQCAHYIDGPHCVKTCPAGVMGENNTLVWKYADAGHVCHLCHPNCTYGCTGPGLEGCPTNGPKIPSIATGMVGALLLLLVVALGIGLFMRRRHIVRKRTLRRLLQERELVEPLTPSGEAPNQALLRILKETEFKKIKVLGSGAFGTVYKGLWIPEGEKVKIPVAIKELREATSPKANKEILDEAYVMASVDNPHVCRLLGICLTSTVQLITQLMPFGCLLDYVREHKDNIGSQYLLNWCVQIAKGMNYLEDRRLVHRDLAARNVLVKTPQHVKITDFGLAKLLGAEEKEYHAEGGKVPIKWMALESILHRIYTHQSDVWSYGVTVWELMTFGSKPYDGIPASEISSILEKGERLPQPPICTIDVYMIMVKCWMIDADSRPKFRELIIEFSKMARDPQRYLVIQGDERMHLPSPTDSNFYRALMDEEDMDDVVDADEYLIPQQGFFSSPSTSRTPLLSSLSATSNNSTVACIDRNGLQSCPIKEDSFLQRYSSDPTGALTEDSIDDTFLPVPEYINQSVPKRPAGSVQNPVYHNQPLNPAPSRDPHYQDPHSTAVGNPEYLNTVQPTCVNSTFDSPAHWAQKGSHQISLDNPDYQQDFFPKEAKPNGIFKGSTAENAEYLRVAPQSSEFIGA

Compound `O=C(Nc1ccccc1)Nc1nnc(-c2ccc(Cl)cc2)o1` showed an IC50 in test [1] of 10.9 µM.
`C(=N\Nc1nnc(-c2ccncc2)o1)/c1ccccc1` displayed a concentration for half-maximal inhibition (IC50) in test [1] of 10.6 µM.
Turning to `N#CCC(=O)Nc1nnc(-c2ccc(Cl)cc2)o1`, the IC50 in test [1] is 13.7 µM.
Regarding `Clc1ccc(/C=N/c2nnc(-c3ccc(Cl)cc3)o2)cc1`, the IC50 in test [1] is 5.39 µM; with UO-31, 0.0296 µM.
On to `O=[N+]([O-])c1ccc(/C=N/Nc2nnc(-c3ccncc3)o2)cc1`, for which the values for the IC50 (in test [2]; in test [1]; in the test on UO-31) were 0.412 µM, 9.87 µM and 0.0086 µM, respectively.
For the compound `COc1cccc2c1C(=O)c1c(O)c3c(c(O)c1C2=O)C[C@@](O)(C(=O)CO)C[C@@H]3O[C@H]1C[C@H](N)[C@H](O)[C@H](C)O1` [DOXORUBICIN], inhibition with UO-31 was half-maximal at 0.00745 µM (IC50).
`CCO/C=N/c1nnc(-c2cccnc2)o1`: the IC50 in test [1] stood at 12.7 µM; in the test with UO-31, 0.31 µM.
The compound `Oc1ccc(-c2nnc(CSc3nnc(-c4ccncc4)o3)o2)cc1` came in with an IC50 in test [1] of 7.96 µM.
Regarding `Brc1ccc(/C=N/Nc2nnc(-c3ccncc3)o2)cc1`, the IC50 in test [1] was determined as 5.71 µM.
Take `O=C(Nc1ccccc1)Nc1nnc(-c2cccnc2)o1`: the values for the 50% inhibitory concentration (IC50) (in test [1]; in the test with UO-31) were 9.37 µM and 0.00576 µM, respectively.
Consider `Clc1ccc(/C=N/c2nnc(-c3cccnc3)o2)cc1`, for which the IC50 in test [2] turned out to be 1.13 µM; in test [1], 10.5 µM; with UO-31, 0.0136 µM.
In turn, `Clc1ccc(/C=N/Nc2nnc(-c3ccncc3)o2)cc1` had an IC50 in test [1] of 8.69 µM.
Compound `Clc1ccc(-c2nnc(CSc3nnc(-c4ccncc4)o3)o2)cc1` registered an IC50 in test [1] of 6.84 µM.
In test [1], `N#CCC(=O)Nc1nnc(-c2cccnc2)o1` had an IC50 of 13.1 µM.
On the same count and under the same terms, with `Clc1ccc(-c2nnc(/N=C/c3ccccc3)o2)cc1` the figure was 7.54 µM; with `O=C(CSc1nnc(-c2ccncc2)o1)N/N=C/c1ccc(Cl)cc1`, 6.78 µM; with `O=[N+]([O-])c1ccc(/C=N/c2nnc(-c3ccccc3)o2)cc1`, 9.81 µM.
On the same count and under the same terms, the value for `CCO/C=N/c1nnc(-c2ccccc2)o1` was 14.2 µM.
Turning to `CCO/C=N/c1nnc(-c2ccc(Cl)cc2)o1`, the figures for the half-inhibitory concentration (IC50) (in test [1]; in the test with UO-31) were 15.4 µM and 0.0527 µM, respectively.
For the compound `O=[N+]([O-])c1ccc(/C=N/c2nnc(-c3ccc(Cl)cc3)o2)cc1`, the IC50 in test [1] was 12 µM.
As for `O=C(Nc1ccccc1)Nc1nnc(-c2ccccc2)o1`, the half-maximal inhibitory concentration (IC50) in test [1] is 6.87 µM; in the test with UO-31, 0.0332 µM.
In test [1], `Clc1ccc(/C=N/c2nnc(-c3ccccc3)o2)cc1` had an IC50 of 11.4 µM.
Still for that read-out and setting: the value for `O=C(CSc1nnc(-c2ccncc2)o1)N/N=C/c1ccc([N+](=O)[O-])cc1` was 4.49 µM.
On to `Brc1ccc(-c2nnc(CSc3nnc(-c4ccncc4)o3)o2)cc1`, for which the results for the IC50 (in test [1]; in the test with UO-31) were 4.17 µM and 0.0835 µM, respectively.
Regarding `O=[N+]([O-])c1ccc(/C=N/c2nnc(-c3cccnc3)o2)cc1`, half-maximal inhibition in test [1] (IC50) was put at 8.29 µM.
